Data from ChEMBL document CHEMBL1129574, “Synthesis, structure-activity relationships, and pharmacokinetic properties of dihydroorotate dehydrogenase inhibitors: 2-cyano-3-cyclopropyl-3-hydroxy-N-[3'-methyl-4'-(trifluoromethyl)phenyl ] propenamide and related compounds” (J Med Chem, 1996).
pIC50: −log10 of the molar value.

Experiments:
[1] = target: Dihydroorotate dehydrogenase (quinone), mitochondrial (Mus musculus, UniProt O35435); test: Inhibitory concentration tested on enzyme dihydroorotate dehydrogenase in mouse
Mus musculus = test: In vivo ability to inhibit delayed type hypersensitivity in mouse at a concentration of 100 mg/kg; type: functional
In short: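 Male CD-1 mice (25–30 g, n = 8-16) sensitized day 0 by s.c. 1 mg methylated BSA in saline/Freund's complete adjuvant; negative controls saline/FCA. Day 7 challenge: MBSA 0.1 mg into right hind footpad, saline in left. Oral dosing once daily days 4–6 plus twice on day 7 (1 h before, 6 h after challenge). Paw edema read 24 h post-challenge; Student's t-test.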

Rattus norvegicus = test: In vivo ability to inhibit delayed type hypersensitivity in rat at a concentration of 50 mg/kg; type: functional
In short: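 Male CFHB rats (160-180 g, n=7-12) sensitized day 0 by tail-base s.c. FCA (0.4 mg M. tuberculosis in liquid paraffin); controls got incomplete adjuvant. Day 7 challenge: soluble M. tuberculosis extract 0.4 mg into right hind footpad, saline in left. Oral dosing once daily days 4-6 and twice day 7 (1 h before, 6 h after). Edema read at 24 h; Student's t-test.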

[2] = target: Dihydroorotate dehydrogenase (quinone), mitochondrial (Rattus norvegicus, UniProt Q63707); test: Inhibitory concentration tested against enzyme dihydroorotate dehydrogenase in rat
Dihydroorotate dehydrogenase (quinone), mitochondrial (Rattus norvegicus, UniProt Q63707), sequence (Q63707 whole entry): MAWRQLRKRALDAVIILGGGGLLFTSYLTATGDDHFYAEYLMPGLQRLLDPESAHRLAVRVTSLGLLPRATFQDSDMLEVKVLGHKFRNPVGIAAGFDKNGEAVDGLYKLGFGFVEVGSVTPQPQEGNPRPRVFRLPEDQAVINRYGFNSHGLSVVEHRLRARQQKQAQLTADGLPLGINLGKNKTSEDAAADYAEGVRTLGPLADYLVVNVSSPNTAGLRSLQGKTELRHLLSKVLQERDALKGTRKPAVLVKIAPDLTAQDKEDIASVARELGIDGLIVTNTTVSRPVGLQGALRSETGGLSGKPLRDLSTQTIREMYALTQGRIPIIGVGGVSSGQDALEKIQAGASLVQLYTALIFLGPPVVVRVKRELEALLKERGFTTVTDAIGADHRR

Dihydroorotate dehydrogenase (quinone), mitochondrial (Mus musculus, UniProt O35435), sequence (O35435 whole entry): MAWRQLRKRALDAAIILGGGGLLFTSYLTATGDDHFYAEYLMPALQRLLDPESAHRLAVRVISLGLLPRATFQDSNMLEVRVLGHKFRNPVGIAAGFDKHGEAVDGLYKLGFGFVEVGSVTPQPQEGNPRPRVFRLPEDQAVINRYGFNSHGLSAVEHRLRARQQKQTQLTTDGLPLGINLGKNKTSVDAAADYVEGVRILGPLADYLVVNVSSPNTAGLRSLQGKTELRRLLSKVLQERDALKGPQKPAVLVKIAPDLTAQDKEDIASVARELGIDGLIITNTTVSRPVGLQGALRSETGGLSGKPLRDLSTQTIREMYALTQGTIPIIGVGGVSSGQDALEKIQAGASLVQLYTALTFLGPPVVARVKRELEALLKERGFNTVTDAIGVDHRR

Compound: N#C/C(C(=O)Nc1ccc(-c2ccco2)cc1)=C(/O)C1CC1
- pIC50 [1]: 5.23
- inhibition in vivo at 100 mg/kg (Mus musculus): -13%
- inhibition in vivo at 50 mg/kg (Rattus norvegicus): 58%

Compound: COC(=O)c1ccc(NC(=O)/C(C#N)=C(\O)C2CC2)cc1
- pIC50 [1]: 5.95
- inhibition in vivo at 100 mg/kg (Mus musculus): 34%
- inhibition in vivo at 50 mg/kg (Rattus norvegicus): 59%

Compound: Cc1ccc(NC(=O)/C(C#N)=C(\O)C2CC2)cc1Cl
- pIC50 [1]: 6.55
- pIC50 [2]: 7.10
- inhibition in vivo at 100 mg/kg (Mus musculus): 43%
- inhibition in vivo at 50 mg/kg (Rattus norvegicus): 31%

Compound: N#C/C(C(=O)Nc1ccc(Oc2ccccc2)cc1)=C(/O)C1CC1
- pIC50 [2]: 6.54
- inhibition in vivo at 100 mg/kg (Mus musculus): 9%
- inhibition in vivo at 50 mg/kg (Rattus norvegicus): 6%

Compound: N#C/C(C(=O)Nc1ccc(-c2ccccc2)cc1)=C(/O)C1CC1
- pIC50 [2]: 5.83
- inhibition in vivo at 100 mg/kg (Mus musculus): 33%
- inhibition in vivo at 50 mg/kg (Rattus norvegicus): 70%

Compound: N#C/C(C(=O)Nc1ccc(Cl)cn1)=C(/O)C1CC1
- pIC50 [1]: 6.70
- pIC50 [2]: 7.12
- inhibition in vivo at 100 mg/kg (Mus musculus): 48%
- inhibition in vivo at 50 mg/kg (Rattus norvegicus): 64%

Compound: N#C/C(C(=O)Nc1ccc(C(F)(F)F)cc1)=C(/O)C1CCOC1 (centres undefined)
- pIC50 [1]: 4.93
- pIC50 [2]: 4.75
- inhibition in vivo at 100 mg/kg (Mus musculus): 29%
- inhibition in vivo at 50 mg/kg (Rattus norvegicus): 14%

Compound: N#C/C(C(=O)Nc1ccc(C(F)(F)F)cc1)=C(/O)C1CCCO1 (centres undefined)
- pIC50 [1]: 5.10
- pIC50 [2]: 4.35
- inhibition in vivo at 100 mg/kg (Mus musculus): 29%
- inhibition in vivo at 50 mg/kg (Rattus norvegicus): 11%

Compound: N#C/C(C(=O)Nc1ccc(C(F)(F)F)cc1)=C(/O)C1CCCC1
- pIC50 [1]: 4.55
- pIC50 [2]: 4.50
- inhibition in vivo at 100 mg/kg (Mus musculus): 58%
- inhibition in vivo at 50 mg/kg (Rattus norvegicus): 19%

Compound: N#C/C(C(=O)Nc1ccc(C(F)(F)F)cc1)=C(/O)C1CCCN1 (centres undefined)
- pIC50 [1]: < 4.00
- pIC50 [2]: < 4.00
- inhibition in vivo at 100 mg/kg (Mus musculus): -4%
- inhibition in vivo at 50 mg/kg (Rattus norvegicus): -16%

Compound: CN1CCCC1/C(O)=C(\C#N)C(=O)Nc1ccc(C(F)(F)F)cc1 (centres undefined)
- pIC50 [1]: < 4.00
- pIC50 [2]: < 4.00
- inhibition in vivo at 100 mg/kg (Mus musculus): 10%
- inhibition in vivo at 50 mg/kg (Rattus norvegicus): 23%

Compound: N#C/C(C(=O)Nc1ccc(C=Cc2ccc(Cl)cc2)cc1)=C(/O)C1CC1
- pIC50 [1]: 7.66
- inhibition in vivo at 100 mg/kg (Mus musculus): 19%
- inhibition in vivo at 50 mg/kg (Rattus norvegicus): 52%

Compound: COc1ccc(NC(=O)/C(C#N)=C(\O)C2CC2)cc1
- pIC50 [1]: 5.43
- pIC50 [2]: 6.73
- inhibition in vivo at 100 mg/kg (Mus musculus): 9%
- inhibition in vivo at 50 mg/kg (Rattus norvegicus): 57%

Compound: N#C/C(C(=O)Nc1ccc(C(F)(F)F)cc1)=C(/O)C1CCC1
- pIC50 [1]: 6.68
- pIC50 [2]: 6.55
- inhibition in vivo at 100 mg/kg (Mus musculus): 4%
- inhibition in vivo at 50 mg/kg (Rattus norvegicus): 1%

Compound: CN(C(=O)c1ccc(NC(=O)/C(C#N)=C(\O)C2CC2)cc1)c1ccc(Cl)cc1
- pIC50 [1]: 5.65
- pIC50 [2]: 4.72
- inhibition in vivo at 100 mg/kg (Mus musculus): -8%
- inhibition in vivo at 50 mg/kg (Rattus norvegicus): 22%

Compound: N#C/C(C(=O)Nc1ccc(-c2ncco2)cc1)=C(/O)C1CC1
- pIC50 [1]: 4.70
- pIC50 [2]: 5.37
- inhibition in vivo at 100 mg/kg (Mus musculus): 17%
- inhibition in vivo at 50 mg/kg (Rattus norvegicus): 42%

Compound: N#C/C(C(=O)Nc1ccc(C(N)=O)cc1)=C(/O)C1CC1
- pIC50 [1]: < 4.00
- pIC50 [2]: 4.85
- inhibition in vivo at 100 mg/kg (Mus musculus): -18%
- inhibition in vivo at 50 mg/kg (Rattus norvegicus): 20%

Compound: N#C/C(C(=O)Nc1ccncc1)=C(/O)C1CC1
- pIC50 [1]: 5.05
- pIC50 [2]: 4.93
- inhibition in vivo at 100 mg/kg (Mus musculus): 22%
- inhibition in vivo at 50 mg/kg (Rattus norvegicus): 17%

Compound: N#C/C(C(=O)Nc1ccc(C(=O)O)cc1)=C(/O)C1CC1
- pIC50 [1]: 5.43
- pIC50 [2]: 5.83
- inhibition in vivo at 100 mg/kg (Mus musculus): -6%
- inhibition in vivo at 50 mg/kg (Rattus norvegicus): 39%

Compound: N#C/C(C(=O)Nc1ccc(O)cc1)=C(/O)C1CC1
- pIC50 [1]: < 4.00
- pIC50 [2]: 5.10
- inhibition in vivo at 100 mg/kg (Mus musculus): -11%
- inhibition in vivo at 50 mg/kg (Rattus norvegicus): 37%

Compound: N#C/C(C(=O)Nc1ccc(N)cc1)=C(/O)C1CC1
- pIC50 [1]: 4.50
- pIC50 [2]: 4.66
- inhibition in vivo at 100 mg/kg (Mus musculus): 32%
- inhibition in vivo at 50 mg/kg (Rattus norvegicus): 1%
